Data from ChEMBL document CHEMBL6092128, “2-Aryl-1-hydroxyimidazoles possessing antiviral activity against a wide range of orthopoxviruses, including the variola virus” (RSC Med Chem, 2024).

Tests used:
Vaccinia virus = assay: Antiviral activity against Vaccinia virus Copenhagen infected in African green monkey Vero cells assessed as inhibition of virus-induced cytotoxicity incubated for 4 days by neutral red dye uptake based spectrophotometric analysis; assay type: functional, organism-based, Orthopoxvirus vaccinia
[1] = Cytotoxicity against African green monkey Vero cells assessed as cell destruction incubated for 4 days by neutral red dye uptake based spectrophotometric analysis; assay type: toxicity; details: chlorocebus sabaeus, time 4 day
Summary of the method: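 Uninfected confluent Vero monolayers in DMEM with 2% FBS were exposed to 3-fold compound dilutions, final 300 to 0.14 μg mL−1 (some from 600), in triplicate rows for 4 days at 37 °C. Viable cells were measured by neutral red uptake (1.5 h), acid phosphate/ethanol extraction and OD 490 nm. CC50 was taken from semilog concentration–OD curves and recalculated to μM.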

[2] = Selectivity index, ratio of CC50 for cytotoxicity against African green monkey Vero cells to IC50 for antiviral activity against Vaccinia virus Copenhagen infected in African green monkey Vero cells; assay type: toxicity, cell-based; details: read-out: Ratio CC50/IC50
Cowpox virus = assay: Antiviral activity against Cowpox virus Grishak infected in African green monkey Vero cells assessed as inhibition of virus-induced cytotoxicity incubated for 4 days by neutral red dye uptake based spectrophotometric analysis; assay type: functional, organism-based; details: 96 h
[3] = Selectivity index, ratio of CC50 for cytotoxicity against African green monkey Vero cells to IC50 for antiviral activity against Cowpox virus Grishak infected in African green monkey Vero cells; assay type: toxicity, cell-based; details: read-out: Ratio CC50/IC50
Ectromelia virus = assay: Antiviral activity against Ectromelia virus K-1 infected in African green monkey Vero cells assessed as inhibition of virus-induced cytotoxicity incubated for 4 days by neutral red dye uptake based spectrophotometric analysis; assay type: functional, organism-based; details: K-1, Vero, 96 h
[4] = Selectivity index, ratio of CC50 for cytotoxicity against African green monkey Vero cells to IC50 for antiviral activity against Ectromelia virus K-1 infected in African green monkey Vero cells; assay type: toxicity, cell-based; details: read-out: Ratio CC50/IC50
Variola virus = assay: Antiviral activity against Variola virus India3a infected in African green monkey Vero cells assessed as inhibition of virus-induced cytotoxicity incubated for 4 days by neutral red dye uptake based spectrophotometric analysis; assay type: functional, organism-based; details: 96 h
[5] = Selectivity index, ratio of CC50 for cytotoxicity against African green monkey Vero cells to IC50 for antiviral activity against Variola virus India3a infected in African green monkey Vero cells; assay type: toxicity, cell-based; details: read-out: Ratio CC50/IC50
[6] = Orthopoxvirus vaccinia, Copenhagen, Vero, 96 h, read-out: IC50

Row | Structure (SMILES) | IC50 (Vaccinia virus; [6]) [µM] | CC50 at 96 h [1] [µM] | selectivity ratio [2] | IC50 (Cowpox virus) [µM] | selectivity ratio [3] | IC50 (Ectromelia virus) [µM] | selectivity ratio [4] | IC50 (Variola virus) [µM] | selectivity ratio [5] | IC50 (Vaccinia virus; vero)
1 | COc1ccc(-c2nc(C)c(C(C)=O)n2O)cc1 | 17.9 | 614 | 34 | – | – | – | – | – | – | –
2 | O=C(NNC(=O)C1C2C=CC(C3CC23)C1C(=O)O)c1ccc(C(F)(F)F)cc1 (stereo unspecified) | 0.008 | – | 149000 | 0.009 | 133000 | 0.008 | 149000 | 0.008 | 149000 | –
3 | COn1c(-c2ccc([N+](=O)[O-])cc2)nc2c1C(=O)CC(C)(C)C2 | 3.96 | 1150 | 291 | 17.9 | 65 | 12.5 | 92 | 3.96 | 291 | –
4 | Cc1ccc(C)c(COn2c(-c3ccc([N+](=O)[O-])cc3)nc3c2C(=O)CC(C)(C)C3)c1 | 1.34 | 105 | 79 | 32.3 | < 8 | 14.4 | < 8 | – | – | –
5 | COn1c(-c2ccc(N(C)C)cc2)nc(C)c1C(C)=O | 62.1 | 197 | < 8 | – | – | – | – | – | – | –
6 | CC1(C)CC(=O)c2c(n(Cc3ccccc3)c(-c3ccc([N+](=O)[O-])cc3)[n+]2[O-])C1 | 27.7 | 359 | 13 | – | – | – | – | – | – | –
7 | CC1(C)CC(=O)c2c(nc(-c3ccc(C#N)cc3)n2O)C1 | 0.498 | 175 | 351 | 17.1 | 10 | 2.49 | 70 | 1.45 | 120 | –
8 | COn1c(-c2ccc(C#N)cc2)nc(C)c1C(C)=O | 228 | 1060 | < 8 | – | – | – | – | – | – | –
9 | CC(=O)c1c(C)n(C)c(-c2ccc(C#N)cc2)[n+]1[O-] | – | 1510 | – | – | – | – | – | – | – | Not_active
10 | CC1(C)CC(=O)c2c(nc(-c3ccc([N+](=O)[O-])cc3)n2OCc2ccc(Cl)c(Cl)c2)C1 | 0.61 | 109 | 178 | 7.04 | 15 | 1.8 | 60 | – | – | –
11 | COn1c(-c2ccc(C#N)cc2)nc2c1C(=O)CC(C)(C)C2 | 28.5 | 757 | 27 | – | – | – | – | – | – | –
12 | CC1(C)CC(=O)c2c(nc(-c3ccc([N+](=O)[O-])cc3)n2OCc2ccccc2Br)C1 | 2.91 | 100 | 34 | 29.1 | < 8 | 28.7 | < 8 | – | – | –
13 | CC1(C)CC(=O)c2c(nc(-c3ccc([N+](=O)[O-])cc3)n2OCc2c(F)cccc2F)C1 | 1.22 | 51.7 | 43 | 7.39 | < 8 | 4.49 | 12 | – | – | –
14 | CC(=O)c1c(C)nc(-c2ccc(C#N)cc2)n1O | 1.12 | 84.6 | 76 | – | – | – | – | – | – | –
15 | CC1(C)CC(=O)c2c(nc(-c3ccc(C(F)(F)F)cc3)n2O)C1 | 0.154 | 46.2 | 300 | 2.41 | 19 | 0.49 | 94 | 0.18 | 257 | –
16 | CC(=O)c1c(C)nc(-c2ccc(C(F)(F)F)cc2)n1O | 0.07 | 3.87 | 55 | – | – | – | – | – | – | –
17 | CC1(C)CC(=O)c2c(nc(-c3ccc([N+](=O)[O-])cc3)n2O)C1 | 0.133 | 142 | 1070 | 1.16 | 123 | 0.39 | 358 | 0.38 | 373 | –
18 | COn1c(-c2ccc(C(F)(F)F)cc2)nc(C)c1C(C)=O | 5.9 | 176 | 30 | – | – | – | – | – | – | –
19 | CC(=O)c1c(C)nc(-c2ccc([N+](=O)[O-])cc2)n1O | 0.651 | 28.3 | 44 | 5.9 | < 8 | 1.3 | 22 | – | – | –
20 | Cn1c2c([n+]([O-])c1-c1ccc([N+](=O)[O-])cc1)C(=O)CC(C)(C)C2 | 183 | 2440 | 13 | – | – | – | – | – | – | –
21 | CC1(C)CC(=O)c2c(nc(-c3ccc([N+](=O)[O-])cc3)n2OCc2ccccc2)C1 | 6.39 | 1160 | 182 | 78.2 | 15 | 30.9 | 38 | – | – | –
22 | CC(=O)c1c(C)n(C)c(-c2ccc([N+](=O)[O-])cc2)[n+]1[O-] | – | 2980 | – | – | – | – | – | – | – | Not_active
23 | CC(=O)c1c(C)nc(-c2ccc(N(C)C)cc2)n1O | 12.9 | 299 | 23 | – | – | – | – | – | – | –
24 | COn1c(-c2ccc([N+](=O)[O-])cc2)nc(C)c1C(C)=O | 4.76 | 444 | 93 | 22.3 | 20 | 13.9 | 32 | – | – | –
25 | Cn1c2c([n+]([O-])c1-c1ccc(C(F)(F)F)cc1)C(=O)CC(C)(C)C2 | 14.2 | 2080 | 146 | – | – | – | – | – | – | –
26 | COc1ccc(-c2nc(C)c(C(C)=O)n2OC)cc1 | 207 | 357 | < 8 | – | – | – | – | – | – | –
27 | Nc1ccn(C[C@@H](CO)OCP(=O)(O)O)c(=O)n1 [CIDOFOVIR ANHYDROUS] | – | 1110 | 34 | 48.2 | 23 | 39.4 | 28 | 43.1 | 26 | –
